The source of these data is ChEMBL document CHEMBL4513216, “Probing the Open Global Health Chemical Diversity Library for Multistage-Active Starting Points for Next-Generation Antimalarials” (ACS Infect Dis, 2020).

The structures appear in SMILES notation.

The data set in a line: Toxicity liver stage against HepG2, at 10uM. The format is cell-based. More on the design: test concentration 10 uM, cell line HepG2-A16-CD81EGFP. To be noted: human, HepG2-A16-CD81EGFP cells; read-out: INHIBITION
An outline of the steps: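 Uninfected HepG2-A16-CD81EGFP cells, 3 × 10^3 per well, 1536-well, plated on prespotted compound at 10 μM final, parasite-free screening media added to match infected plates; puromycin 10 μM positive, DMSO 0.5% negative; run in parallel with 48 h PbLuc assay at 37 °C, 5% CO2; viability by CellTiter-Glo luminescence, normalized to controls.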
With `O=C(O)CSC1CCc2ccccc2NC1=O` (stereo not given), the cytotoxicity at 10 µM was found to be 1.13%.
Consider `CN(CCOc1ccc(F)cc1)S(=O)(=O)c1cnn(C)c1`, for which the cytotoxicity at 10 µM is -3.23%.
In the case of `O=C(NCCNc1ncccn1)c1ccc(OCc2ccccc2)nc1` it was 17%.
Turning to `COCc1noc(Cn2ncn3cccc3c2=O)n1`, the cytotoxicity at 10 µM was -5.56%.
For the compound `COc1cccc(CNC(=O)c2cc(C)nc(N3CCCC3)n2)c1`, the cytotoxicity at 10 µM stood at 23.1%.
Turning to `CCCC1CCCN(C(=O)Nc2ccc(F)c(C(N)=O)c2)CC1` (stereo not given), the cytotoxicity at 10 µM was -2.27%.
In the case of `CN(C)S(=O)(=O)N1CCO[C@H]2[C@H](Oc3cccnc3)CC[C@@H]21` it was 4.64%; in that of `COc1ccsc1C(=O)Nc1cc(Br)c(=O)n(C)c1`, -11%; in that of `CN(Cc1ccccc1)c1ncccc1CNC1CCCC1`, -8.8%.
In the case of `CN(Cc1ccno1)C(=O)c1cccc(CC2CCNCC2)c1` it was -15.9%.
The value for `NC1CC(C(F)(F)F)=NC=C1c1ccc(Cl)cc1` (stereo not given) was 50.2%.
For `Cc1cc(-c2cncnc2)ccc1OCC(N)=O`, the cytotoxicity at 10 µM turned out to be 8.07%.
In the case of `COc1ccc(-c2cn3c(n2)CO[C@@H](CNCc2nccn2C)C3)cc1` it was -0.765%.
As to `CCc1nc(CC(=O)NCC2(C(N)=O)CCOCC2)cs1`, the cytotoxicity at 10 µM is -9.92%.
The value for `Cc1ccc(CNC(=O)N2CCN(S(C)(=O)=O)CC2)n1C` was 2.22%.
Consider `COc1ccc(CN2CCC3(CC(=O)N(c4cncnc4)C3)C2)cc1` (stereo not given), for which the cytotoxicity at 10 µM worked out at 4.53%.
In the case of `CN1CCN(c2cccc(NC(=O)NCc3csc(N(C)C)n3)c2)C1=O`, the cytotoxicity at 10 µM turned out to be 0.91%.
In the case of `Cc1nn(C)c2ncc(NC(=O)N3CCNC(=O)C3)cc12` it was -5.81%; in that of `O=C(NCCN1CCOCC1)c1ccn(-c2ccc3ccccn23)n1`, -0.735%.
The value for `O=C([C@@H]1CCO[C@@H]2CCN(CC3CCOCC3)C[C@H]21)N1CCCO1` was 7.37%; that for `COCC(=O)N(C)Cc1ccc(F)c(F)c1` was -140%.
The value for `O=C(c1ccno1)N1CCC2(CC(=O)N(c3ccc4c(c3)OCO4)C2)C1` (stereo not given) was 9.82%; that for `CC(=O)NCCCC(=O)NC1(c2ccc(Cl)c(Cl)c2)CC1` was -7.79%.
As to `Cn1cc(C2CC(=O)NC23CCN(C(=O)C2CC=CC2)CC3)cn1` (stereo not given), the cytotoxicity at 10 µM was 8.13%.
As to `CSc1nccn1-c1cccc(C(=O)NCCC(=O)NC(C)C)c1`, the cytotoxicity at 10 µM came out at 0.153%.
Take `Cc1noc(Cl)c1CC(=O)NCC(C)(O)c1ccc(F)cc1F` (stereo not given): the cytotoxicity at 10 µM is -0.837%.
In the case of `Clc1ccc(C2(NCc3noc(C4CC4)n3)CCOCC2)cc1` it was -3.1%; in that of `COc1cccc(SCC(=O)N2CCC(N3CCCC3=O)CC2)c1`, -9.41%; in that of `CC(=O)N(Cc1ncc(C)o1)C1CCN(Cc2ccon2)C1` (stereo not given), -9.03%.
In the case of `Cc1ccc(C)c(OCCNC(=O)[C@@H]2CCCCN2)c1` it was 0.997%; in that of `CC(C)c1nccn1C1CCCN(C(=O)c2cnn(C)c2C2CC2)C1` (stereo not given), -5.5%; in that of `CCCc1nc(NCCCOC)c2c(n1)c(C)nn2CC`, 24.6%.
The value for `CCC(NC(=O)c1ccc2[nH]ccc2c1)C(=O)N1CCOCC1` (stereo not given) was 5.84%; that for `CC(C)CCN1N=C(C(=O)N2CCCCCC2)S(=O)(=O)c2ccccc21` was 11.8%; that for `Cc1noc(C)c1CN(C)C(=O)NC1CCN(C2CC2)CC1` was -10.1%.
On to `CC(C)COC(C)C(=O)NCc1ccc(-n2cncn2)nc1` (stereo not given), for which the cytotoxicity at 10 µM was -5.65%.
The value for `O=C(NC1CCCCC1)C1CCCN(C(=O)Nc2ccccn2)C1` (stereo not given) was 3.57%; that for `COc1c(C2CCCN2Cc2nc(C3CC3)no2)c(C)nn1C` (stereo not given) was -1.79%; that for `Cc1noc(C)c1C(=O)NCC1CCCCN1Cc1ccccc1` (stereo not given) was -4.4%.
In the case of `O=C(NCc1sc2ccccc2c1Cl)c1cc2n(n1)CCNC2` it was 7.94%.
